In the library only some 2.3% were active in any assay of this set; here they are far more common.
ROMK mod: human ROMK K+ channel modulation, primary screen; B-score at 10 µM; 2% of 130,000 active; Tet-inducible ROMK, thallium flux fluorescence; actives lie on both sides; AID 1918;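 active = signal ratio slope over the read window, or its plate-corrected B-score, at least 3 SD from the plate mean, either direction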;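 also: B-score of the F/F0 ratio slope over 7 to 12 s after thallium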
Target sequence (P48048 whole entry, looked up): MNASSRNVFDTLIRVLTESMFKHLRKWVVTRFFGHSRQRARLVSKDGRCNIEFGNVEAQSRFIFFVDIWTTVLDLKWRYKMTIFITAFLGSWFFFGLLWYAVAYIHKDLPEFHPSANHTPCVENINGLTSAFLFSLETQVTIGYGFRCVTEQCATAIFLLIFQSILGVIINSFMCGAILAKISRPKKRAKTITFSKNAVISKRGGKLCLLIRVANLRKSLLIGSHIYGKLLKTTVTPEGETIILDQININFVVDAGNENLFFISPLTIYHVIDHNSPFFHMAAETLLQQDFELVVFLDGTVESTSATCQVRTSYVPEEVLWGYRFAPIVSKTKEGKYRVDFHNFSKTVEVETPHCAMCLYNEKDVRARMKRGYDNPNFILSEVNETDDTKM
SDO1 yeast rescue: restores growth of sdo1-depleted yeast; 0.21% of 140,000 active; S. cerevisiae sdo1-depleted JHY4D growth rescue, OD600 30 h; stronger effect = higher value; pdr5 snq2 efflux-pump mutant strain; AID 817; z-score at 10 µM;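 active = z-score above 3 at both the 24 hr and the 30 hr optical density reads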;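 also: z-score against mean and SD of all compound wells on the same plate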
ABCB1 block: human ABCB1 inhibition, ABCG2 as counter-screen | CCRF-Adr cells, JC-1 efflux, flow cytometry | inhibition, % at 6.6 µM | 0.067% of 190,000 active; in the data active = inhibition above about 40%;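 also: 0% = vehicle and 100% = reference inhibitor; higher value means more JC-1 retained so stronger ABCB1 efflux block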
Insulin prom up: MIN6 insulin promoter up-regulation. z-score at 5 µM. MIN6 insulin promoter-GFP reporter, high-content imaging; stronger effect = higher value. 0.3% of 190,000 active;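 active = z-score above 3 at 5 µM with at least 500 cells counted in the well; inconclusive = wells under 500 cells, flagged as cytotoxic or low count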
ABCG2 inh: inhibitors of human ABCG2 transporter, ABCB1 counter-screen; inhibition, % at 6.6 µM; IgMXP3 cells, JC-1 efflux, flow cytometry; Q9UNQ0; 0.1% of 190,000 active;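 active = inhibition above 80%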;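 also: 0% = DMSO and 100% = nicardipine control wells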
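Read-out basis: Efflux inhibition in percent versus controls | Test system: ABCG2 IgMXP3 and barcoded ABCB1 CCRF-Adr cell mix | Quantity: 3 million cells/mL in well | Schedule: 10 min at 25 °C | Control set: Nicardipine as high control, DMSO as low control | Reagent: JC-1 as fluorescent efflux pump substrate | Signal: Flow cytometry of retained JC-1 fluorescence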
Autophagy mod: alters autophagy in cells | MEF GFP-LC3 puncta imaging; test concentration mostly 10 µM | calls only at 10 µM (by protocol) | 0.98% of 190,000 active | AID 463193;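 active = percentage of spot-positive cells more than 3 SD above its plate mean, without a fluorescence outlier flag or 80% toxicity; inconclusive = no clear call, values can overlap the other calls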;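 also: spot-positive cell cutoff set from DMSO-treated cells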
sdo1 rescue conf: SDO1-depleted yeast growth rescue confirmation. shares compounds with SDO1 yeast rescue. S. cerevisiae JHY4D (SDO1-depleted) growth rescue, OD600, 30 h; stronger effect = higher value; efflux-deficient strain, SNQ2 and PDR5 mutated. OD recovery (concentration not given with the values). 44% of 440 active. AID 949;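 active = yeast growth recovered at 30 hours, either rising with dose fitted slope above 0.001 or with average optical density gain above 0.07, some results past the limit were not filed as active; inactive = growth falling with dose or no effect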;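 also: gain in OD600 from 0 h to 30 h averaged across all seven doses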
* = called active by the depositor; i = inactive; ? = inconclusive; · = not tested or not shown; + = active, no number.

SMILES	ROMK mod	SDO1 yeast rescue	ABCB1 block	Insulin prom up	ABCG2 inh	Autophagy mod	sdo1 rescue conf
NS(=O)(=O)c1ccc(CCNC(=O)COC(=O)/C=C/c2ccccc2Cl)cc1	0.0394	·	0.4	0.72	11.2	i	·
Cc1cccc(NC(=O)Cc2ccc(F)cc2)c1	-0.0174	6.75*	0.6	0.58	2.2	i	0.0753*
COC(=O)c1ccccc1NS(=O)(=O)c1ccc(Cl)nc1	-0.0585	·	0.6	-0.38	1.9	i	·
COc1ccc2nc(SC(C(=O)c3ccccc3)c3ccccc3)nc(C)c2c1 (stereo not drawn)	0.447	1.41	-0.7	-1.48	-0.8	i	0.0665
COC(=O)c1ccc2c(=O)[nH]c(CSc3nc(C)cs3)nc2c1	-0.199	·	-0.2	-0.16	1.3	+	·
O=C(COc1ccc(/C=N/NC(=O)c2ccccc2)cc1)Nc1ccc([N+](=O)[O-])cc1	·	0.48	-0.3	·	-0.6	i	·
CCCC(c1nnnn1CCOC)N1CCN(c2nc3ccccc3s2)CC1 (stereo not drawn)	-0.162	·	0.8	0.03	2.9	i	·
COc1ccc(OC)c(-c2csc(N(CC3CCCO3)C(=O)C3CCCCC3)n2)c1 (stereo not drawn)	-0.561	·	0.9	-0.14	7.0	+	·
CC(NCCC1(Cc2ccccc2Cl)CCOC(C)(C)C1)c1cccs1 (stereo not drawn)	-2.43	·	·	0.31	·	·	·
CCOC(=O)C1(Cc2ccccc2)CCCN(Cc2ccc(OCCO)cc2)C1 (stereo not drawn)	-0.135	·	1.1	·	6.7	i	·
COc1cc2c3nnc(-c4ccc(F)cc4)c-3cn(Cc3ccc(F)cc3)c2cc1OC	·	2.09	0.3	·	4.3	+	·
CC(=O)c1cccc(NC(=O)C2CC(=O)N(CCc3ccccc3)C2)c1 (stereo not drawn)	1.15	·	-0.1	0.99	0.6	i	·
Cc1ccccc1CN(C)CC(=O)NC(C)CCc1ccccc1 (stereo not drawn)	-1	·	0.8	0.11	7.7	+	·
c1cnc2ccc(C(c3nnnn3C3CCCCC3)N3CCN(C4CCCCC4)CC3)cc2c1 (stereo not drawn)	·	·	·	·	·	+	·
O=C(CSc1ncnc2c1oc1ccccc12)Nc1ccccc1F	·	0.18	-0.2	0.52	-0.3	·	0.0557
O=C(CCCn1c(=O)[nH]c2cc(Cl)ccc2c1=O)NCCC1=CCCCC1	0.299	6.74*	0.8	·	2.8	i	0.0914*
CC(C)CC1=NN(C(=O)c2ccco2)C(O)(C(F)(F)F)C1 (stereo not drawn)	2.04	·	-0.4	-0.97	0.5	i	·
CCC1(C)Cc2ccccc2-c2nc(NCCCO)n(-c3ccccc3)c(=O)c21 (stereo not drawn)	-0.00182	5.82*	0.3	-0.28	0.7	i	0.074
O=C(CCCOc1ccccc1)N1CCN(c2ccccc2)CC1	-0.445	8.77*	0.0	-0.9	0.0	i	0.0991*
N#C/C(C(N)=O)=C1/SC=C(c2ccccc2)N1c1ccccc1	·	·	·	0.15	·	·	·
Cc1ccc(-n2nnnc2-c2cccc(C)c2)cc1	-0.271	·	-0.3	-0.25	0.5	i	·
O=c1c(Cc2ccccc2)c(O)ccn1CCc1cnc[nH]1	0.459	·	0.4	-2.22	0.3	i	·
Cc1ccc(SCCC(=O)Nc2ccccc2C(=O)N2CCOCC2)cc1	-0.507	4.07*	-0.9	-0.19	-2.2	i	0.0497
CCC1N=C(SC)NC(C)=C1C(=O)c1ccccc1 (stereo not drawn)	0.0457	·	1.1	·	-0.1	i	·
O=C(COC(=O)CNC(=O)c1cccc([N+](=O)[O-])c1)NCc1ccco1	-0.144	·	0.6	-0.46	3.3	i	·
SMILES	ROMK mod	SDO1 yeast rescue	ABCB1 block	Insulin prom up	ABCG2 inh	Autophagy mod	sdo1 rescue conf
Nc1nc2ccccc2n1/N=C/c1cccnc1	2.19*	0.22	-0.3	·	0.6	i	·
Cc1ccccc1OCCNc1cc(N2CC(C)NC(C)C2)ccc1[N+](=O)[O-] (stereo not drawn)	-0.7	·	7.5	-1.13	13.7	+	·
COc1cc(NC(=O)CSc2ncnc3c2cnn3Cc2ccccc2)cc(OC)c1	0.103	-0.08	0.3	0.3	1.3	i	·
N#Cc1c(N)n(CCc2ccc(F)cc2)c2nc3ccccc3nc12	0.00403	-0.29	0.6	-0.08	1.7	i	·
COc1ccccc1C(=O)CSc1ccccn1	·	·	3.2	0.36	18.0	+	·
Oc1ccc(N=Nc2n[nH]c(-c3ccc(Cl)cc3)n2)cc1	0.312	0.46	0.8	0.15	38.7	i	·
Nc1nnc(Cc2ccccc2F)s1	-0.127	·	0.1	-0.34	-0.3	+	·
COc1ccccc1N1CCN(CCCNC(=O)Nc2ccccc2)CC1	-0.703	0.69	4.4	·	24.9	i	·
Cc1c(Cl)cccc1NC(=S)N1CCC(N(C)CC2CCCO2)CC1 (stereo not drawn)	·	·	0.0	-1.02	-0.1	i	·
Fc1cccc(C2NC(=S)NC3=C2N2CCC3CC2)c1 (stereo not drawn)	·	-0.28	0.5	-0.03	1.6	i	·
CCN(CC)S(=O)(=O)c1ccc(C(=O)Nc2cc3oc4ccccc4c3cc2OC)cc1	-0.089	1.19	-0.9	-0.61	-3.6	+	0.0201
COc1ccc(C(=O)c2ccc(N(C)C)cc2)c2ccccc12	·	-1.76	-0.5	·	2.1	+	·
COc1ccc(S(=O)(=O)N2CCCC(C(=O)O)C2)cc1 (stereo not drawn)	-0.0115	2.1	0.2	0.42	0.1	i	0.0457
CCOC(=O)c1c(-c2ccccc2)oc2ccc(O)c(CN(C)C)c12	-1.62	-0.24	0.2	-1.45	0.2	i	·
CC(C)NC(=O)CN1CCN(Cc2nc(C(c3ccccc3)c3ccccc3)no2)CC1	1.76	·	-0.1	0.39	0.1	i	·
CN1CCN(Cc2nc3c(c(=O)n(C)c(=O)n3C)n2CCCc2ccccc2)CC1	1.58	11.3*	0.0	-0.35	-2.5	i	0.129*
COC(=O)c1onc(-c2c(Cl)cccc2Cl)c1C(=O)OC	·	·	·	-0.1	·	·	·
CCCc1nnc(NC(=O)C(CC)OC(=O)c2cc(C)nc3ccccc23)s1 (stereo not drawn)	·	12.2*	0.7	0.35	1.0	i	0.0392
Cc1ccc2cc3c(N)c(C(=O)Nc4c(C)[nH]c(=O)[nH]c4=O)sc3nc2c1	·	0.24	-1.1	·	-7.7	+	·
Cc1ccc2c(CC(=O)NNC(=O)c3ccccc3)coc2c1	0.747	6.68*	1.2	0.62	6.9	i	0.084*
CC12CCC(C(=O)N(NC(=O)c3cccnc3)C1=O)C2(C)C (stereo not drawn)	·	6.25*	0.1	0.22	1.4	i	0.058
CCOC(=O)c1sc2nc(N3CCOCC3)c3c(c2c1N)CCCC3	·	-0.27	0.4	0.56	4.5	i	·

Compound activity (PubChem BioAssay)
